The target of assay [1] is T1, Poly [ADP-ribose] polymerase 1 (Homo sapiens, UniProt P09874).
Assay [2] concerns the target T1, Poly [ADP-ribose] polymerase 1. Put plainly: In vitro inhibition against human full length PARP protein; IA means inactive. Summed up: (§1)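 Baculovirus-expressed, purified human full-length PARP (20 nM) with DNase I-activated calf thymus DNA (10 μg/mL) and NAD+ (500 μM, with [32P]NAD+). Run in 50 mM Tris pH 8.0, 10 mM MgCl2, 1 mM TCEP, 2% DMSO, 25 °C, 5 min (linear to 8 min). Stopped with ice-cold TCA and filtered. Acid-insoluble [32P]ADP-ribose read by phosphorimager. Ki from competitive-inhibition fit; tight-binding equation where needed.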

Assay [3] has the same target. Nature of the assay: In vitro inhibition against human full length PARP protein. Summed up:
as §1

Assay [4] has as its system A2780. Nature of the assay: Potentiation of growth inhibition of A2780 by compound alone in experiment 1. The format is functional, cell-based. Conditions: Homo sapiens; call rule not given here. Summed up:
(§2)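 A2780 cells were grown in HEPES-RPMI 1640 + 10% FCS and seeded at 2.0–2.5 × 10^3 per well. After overnight attachment (16–24 h) they were exposed for 72 h to graded temozolomide or topotecan ± 10 μM PARP inhibitor (1% DMSO). Sulforhodamine B read at 570 nm, 5 replicate wells, % of matched control. IC50 by nonlinear regression; potentiation is IC50 alone over IC50 with inhibitor.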

In assay [5] the test system is A2780. Nature of the assay: Potentiation of growth inhibition of A2780 cells by compound alone in experiment 2. Type of assay: functional, cell-based. The note with it: Homo sapiens. Summed up:
as §2

Assay [6] concerns A2780. Put plainly: Potentiation of growth inhibition of A2780 cells along with 10 uM NU1085 in experiment 1. Type of assay: functional, cell-based. Conditions: Homo sapiens. Summed up:
as §2

In assay [7] the test system is A2780. Put plainly: Potentiation of growth inhibition of A2780 cells along with 10 uM NU1085 in experiment 2. The format is functional, cell-based. The note with it: Homo sapiens. Summed up: as §2
The test system of assay [8] is A2780. Nature of the assay: Potentiation factor at 50% growth inhibition (IC50 of compound to that of compound along with PARP inhibitor) in experiment 1. The format is functional, Homo sapiens. Summed up: as §2
For assay [9], the system named is A2780. Nature of the assay: Potentiation factor at 50% growth inhibition (IC50 of compound to that of compound along with PARP inhibitor) in experiment 2. The format is functional, Homo sapiens. Summed up: as §2
The subject of assay [10] is A2780. Nature of the assay: Potentiation of growth inhibition of A2780 cells by compound alone in experiment 1. Type of assay: functional, cell-based. The note with it: Homo sapiens. Summed up: as §2

What is called Ki is the equilibrium dissociation constant of an inhibitor or competing ligand from its target. A higher Ki goes with lower affinity. One may read the IC50 as the concentration at which inhibition is half-maximal.

T1 sequence (P09874 whole entry): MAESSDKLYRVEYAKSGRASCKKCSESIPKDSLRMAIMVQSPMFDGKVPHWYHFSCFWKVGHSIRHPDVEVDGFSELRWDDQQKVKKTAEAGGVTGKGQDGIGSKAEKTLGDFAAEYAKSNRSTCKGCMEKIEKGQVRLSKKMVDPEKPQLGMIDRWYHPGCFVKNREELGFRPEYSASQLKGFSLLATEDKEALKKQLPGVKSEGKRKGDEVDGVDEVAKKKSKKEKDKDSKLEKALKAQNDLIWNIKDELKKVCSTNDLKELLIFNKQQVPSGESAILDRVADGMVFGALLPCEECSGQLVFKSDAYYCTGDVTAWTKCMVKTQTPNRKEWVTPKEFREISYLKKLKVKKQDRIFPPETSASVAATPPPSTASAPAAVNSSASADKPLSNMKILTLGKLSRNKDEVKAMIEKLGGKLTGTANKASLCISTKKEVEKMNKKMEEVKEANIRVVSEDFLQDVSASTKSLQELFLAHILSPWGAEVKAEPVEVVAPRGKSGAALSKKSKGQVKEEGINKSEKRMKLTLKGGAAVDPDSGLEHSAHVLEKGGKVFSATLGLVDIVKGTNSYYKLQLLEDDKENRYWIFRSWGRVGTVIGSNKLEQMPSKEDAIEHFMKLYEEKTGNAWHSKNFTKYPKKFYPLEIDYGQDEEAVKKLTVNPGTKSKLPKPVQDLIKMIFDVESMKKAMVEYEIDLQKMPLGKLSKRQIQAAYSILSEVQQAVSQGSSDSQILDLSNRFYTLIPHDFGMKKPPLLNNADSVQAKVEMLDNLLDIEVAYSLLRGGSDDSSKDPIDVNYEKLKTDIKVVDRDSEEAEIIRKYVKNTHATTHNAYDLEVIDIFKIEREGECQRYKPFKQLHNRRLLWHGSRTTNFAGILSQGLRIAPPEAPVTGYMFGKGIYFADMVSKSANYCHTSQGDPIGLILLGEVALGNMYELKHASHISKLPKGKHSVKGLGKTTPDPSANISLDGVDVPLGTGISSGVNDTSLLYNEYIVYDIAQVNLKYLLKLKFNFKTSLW

Regarding `Cc1nc2c(C(N)=O)cccc2[nH]1`, the inhibition constant Ki in [1] was 99 nM.

`CNC(=O)c1cccc2[nH]c(-c3ccc(O)cc3)nc12`: the Ki result in assay [2] is reported as “Not Active”.

For `NC(=O)c1cccc2nc(-c3ccc(O)cc3)[nH]c12`, in assay [1], the inhibitory constant (Ki) is 6 nM. Take `COc1ccc(-c2nc3c(C(N)=O)cccc3n2C)cc1`: in assay [1], the Ki worked out at 32 nM.

`COc1ccc(-c2nc3c(C(N)=O)cccc3[nH]2)cc1`: the inhibition constant Ki in assay [1] turned out to be 6.8 nM.

In turn, `NC(=O)c1cccc2nc(-c3ccc(Cl)cc3)[nH]c12` returned a Ki in [1] of 3 nM.

With `CNC(=O)c1cccc2[nH]c(-c3ccc(OC)cc3)nc12`, in assay [2], the Ki result is “Not Active”. In [1], `COc1cc(-c2nc3c(C(N)=O)cccc3[nH]2)cc(OC)c1OC` yielded an inhibition constant Ki of 136 nM.

Consider `NC(=O)c1cccc2[nH]c(-c3cccc(Cl)c3)nc12`, for which the inhibition constant (Ki) in assay [1] amounted to 8.4 nM. Regarding `NC(=O)c1cccc2[nH]c(C(F)(F)F)nc12`, the affinity in assay [1], expressed as Ki, was 350 nM. Same read-out and setting: as for `NC(=O)c1cccc2[nH]c(-c3ccc(CO)cc3)nc12`, the figure is 1.6 nM; as for `NC(=O)c1cccc2[nH]c(-c3ccccc3CO)nc12`, 10.6 nM; as for `COc1ccc(-c2nc3c(C(N)=O)cccc3[nH]2)cc1OC`, 5.4 nM. The same measure, in the same setting: as for `NC(=O)c1cccc2[nH]c(-c3ccccc3F)nc12`, the figure is 9 nM; as for `NC(=O)c1cccc2[nH]cnc12`, 95 nM. The compound `CCOC(=O)c1ccc(-c2nc3c(C(N)=O)cccc3[nH]2)cc1` registered an inhibitory constant (Ki) in assay [1] of 8.1 nM. On the same count and under the same terms, as for `COc1cc(-c2nc3c(C(N)=O)cccc3[nH]2)ccc1O`, the figure is 13 nM; as for `C=CCOc1cc(-c2nc3c(C(N)=O)cccc3[nH]2)ccc1OC`, 9.4 nM; as for `NC(=O)c1cccc2nc(-c3ccc(N)cc3)[nH]c12`, 11 nM. In the case of `CN(C)c1ccc(-c2nc3c(C(N)=O)cccc3[nH]2)cc1`, the Ki in assay [1] was found to be 5.8 nM. With `NC(=O)c1cccc2[nH]c(-c3ccccc3C(F)(F)F)nc12`, the Ki in assay [1] was found to be 190 nM. Take `NC(=O)c1cccc2[nH]c(-c3ccc(C(F)(F)F)cc3)nc12`: in [1], the affinity, expressed as Ki, was 1.2 nM. In the case of `NC(=O)c1cccc2[nH]c(-c3ccc(C(=O)O)cc3)nc12`, the Ki in assay [1] was determined as 290 nM. For the compound `NC(=O)c1cccc2[nH]c(-c3ccccc3Cl)nc12`, in [1], the Ki came to 9.4 nM. In [1], `NC(=O)c1cccc2[nH]c(-c3cccc(C(F)(F)F)c3)nc12` displayed a Ki of 8 nM. Still for that read-out and setting: as for `N#Cc1ccc(-c2nc3c(C(N)=O)cccc3[nH]2)cc1`, the figure is 4 nM; as for `NC(=O)c1cccc2[nH]c(-c3cccc(O)c3)nc12`, 6.3 nM. `O=C(O)c1cccc2[nH]c(-c3ccc(O)cc3)nc12` yielded an inhibition constant (Ki) in assay [1] of 10000 nM. Compound `NC(=O)c1cccc2[nH]c(-c3cccc(CO)c3)nc12` registered an inhibitory constant (Ki) in [1] of 6.8 nM. `NC(=O)c1cccc2[nH]c(-c3ccc4c(c3)OCO4)nc12`: in assay [1], the Ki is 5.9 nM. Still for that read-out and setting: to `COc1ccc(-c2nc3c(C(N)=O)cccc3[nH]2)cc1O` belongs 2 nM; to `COc1ccc(-c2nc3c(C(N)=O)cccc3n2C(=O)OCc2ccccc2)cc1`, 530 nM.

In the case of `NC(=O)c1cccc2[nH]c(-c3ccc([N+](=O)[O-])cc3)nc12`, affinity in assay [3] was put at a Ki of 8 nM. As to `CC(C)[Si](OCc1ccc(-c2nc3c(C(N)=O)cccc3[nH]2)cc1)(C(C)C)C(C)C`, the affinity in assay [1] corresponds to a Ki of 85 nM. On the same count and under the same terms, to `COc1ccccc1-c1nc2c(C(N)=O)cccc2[nH]1` belongs 126 nM. For `Cn1nnc2c(C(N)=O)ncn2c1=O` [TEMOZOLOMIDE], the IC50 in the assay with A2780 [4] is 525000 nM; in the assay with A2780 [5], 368000 nM; in the assay with A2780 [6] it was 188000 nM; with A2780 [7], 183000 nM. Further, the PF50 in the assay with A2780 [8] came out at 2.8; in the assay on A2780 [9] it was 2. `CC[C@@]1(O)C(=O)OCc2c1cc1n(c2=O)Cc2cc3c(CN(C)C)c(O)ccc3nc2-1` [TOPOTECAN]: the concentration for half-maximal inhibition (IC50) in the assay with A2780 [10] came out at 22600 nM; in the assay with A2780 [5], 22000 nM; in the assay with A2780 [6] it was 7800 nM; in the assay on A2780 [7], 8700 nM. Further, the results for the PF50 in the assay with A2780 [8] and in the assay on A2780 [9] were 2.9 and 2.5, respectively.
